# Source: PubChem BioAssay
# TAAR1 agonist: agonists of human TAAR1 | Q96RJ0 | CHO RD-HGA16 TAAR1, Fluo-8 calcium fluorescence; vehicle wells 0%, saturating PEA agonist 100% | activation, % at 3 µM | 360,000 tested, 0.99% active | AID 624467;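 active means activation above the mean activation of all test compounds in the run plus 3 SD, cut at about 38% in these data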
#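 test system = CHO RD-HGA16 cells carrying human TAAR1 plus Gα16 | schedule = 17-24 h seeding, 75 min 37 °C dye, 30 min RT | compound dosing = 3 µM single concentration | control set = DMSO and PEA EC100 | replicates = n 1 | signal = Fluo-8 fluorescence, 5 s baseline then 140 s kinetic read | measure = percent activation vs PEA EC100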
# GPR7 antag: human neuropeptides B/W receptor 1 antagonism; P48145; GPR7-expressing cells, fluorescence antagonist assay; inhibition, % at 4.4 µM; 290,000 tested, 1.1% active; in the data active means inhibition above about 16%, passing the limit was not always enough;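 further: cells stimulated with the agonist NPW; 0% = agonist with vehicle and 100% = vehicle without agonist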
# OX1R antag-1: antagonists of human orexin 1 receptor | O43613 | CHO/OX1R cells, Fluo-8 calcium fluorescence, orexin A | inhibition, % at 5 µM | 330,000 tested, 0.43% active;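 active means inhibition above its plate's threshold, mean inhibition of all tested compounds on the plate plus 3 SD, cut at about 37% in these data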;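 further: 0% = orexin A challenge wells and 100% = SB-334867-A antagonist wells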
# Target sequence (O43613 whole entry, looked up): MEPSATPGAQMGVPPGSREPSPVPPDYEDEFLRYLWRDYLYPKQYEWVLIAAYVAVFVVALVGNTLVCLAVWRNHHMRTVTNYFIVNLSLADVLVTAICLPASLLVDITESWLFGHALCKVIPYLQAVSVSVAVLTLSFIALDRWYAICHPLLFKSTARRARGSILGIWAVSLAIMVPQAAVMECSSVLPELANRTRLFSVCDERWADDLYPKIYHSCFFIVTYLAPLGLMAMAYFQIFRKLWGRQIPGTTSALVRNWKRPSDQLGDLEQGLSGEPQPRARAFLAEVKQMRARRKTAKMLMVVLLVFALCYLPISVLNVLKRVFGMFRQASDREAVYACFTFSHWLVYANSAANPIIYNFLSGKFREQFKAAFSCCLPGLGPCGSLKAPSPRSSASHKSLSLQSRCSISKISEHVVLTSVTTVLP
# OX1R antag-2: antagonists of human orexin 1 receptor (OX1R); O43613; OX1R-expressing cells, FRET antagonist read-out; inhibition, % at 6.6 µM; 330,000 tested, 1.8% active; AID 485270; in the data active means inhibition mostly above about 38%, no sharp cut-off; inactive means mostly below about 40%;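 further: 0% = agonist challenge alone and 100% = reference antagonist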
# CHO parental Ca: counter-screen for OX1R antagonists: effect in parental CHO cells | parental CHO-K1, ATP-induced calcium, Fluo-8 fluorescence | inhibition, % at 5.6 µM | 330,000 tested, 0.63% active;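 active means inhibition above that plate's mean sample inhibition plus 3 SD, cut at about 26% in these data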;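 further: 0% = ATP-challenged DMSO wells and 100% = DMSO wells without ATP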
#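 Measured by: calcium-sensitive Fluo-8 fluorescence / Test system: CHO parental line / Controls: ATP-challenged DMSO wells low, unchallenged DMSO wells high / Measure: % inhibition / Compound: single nominal dose of 5.6 µM per compound / Replicates: single well per compound, no replicates / Reagent: ATP as calcium-mobilizing challenge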
# TAAR1 antagonist: antagonists of human TAAR1 | Q96RJ0 | CHO RD-HGA16 TAAR1, Fluo-8 calcium fluorescence, antagonist | inhibition, % at 3 µM | 360,000 tested, 1.5% active;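 active means inhibition above a per-plate cutoff, the mean inhibition of test compounds on that plate plus 3 SD, cut at about 49% in these data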;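 further: 0% = DMSO plus EC80 beta-PEA response and 100% = DMSO alone without agonist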
#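 Material: RD-HGA16 CHO cells with stable hTAAR1 and Gα16; Dosing: single nominal final test compound concentration of 3 µM; Schedule: seeding 17-24 h prior, 75-min 37 °C, 30-min RT dye loading; Detection: kinetic Fluo-8 calcium fluorescence measurement; Measure: % inhibition from peak post-agonist over basal fluorescence ratio; Benchmarks: vehicle and agonist controls.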
# TAAR1 ag conf: human TAAR1 agonism, confirmed; shares compounds with TAAR1 agonist; CHO RD-HGA16 TAAR1, Fluo-8 calcium fluorescence; scaled: DMSO 0%, maximal phenethylamine 100%; activation, % at 3 µM; 2,400 tested, 82% active;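 active means activation above a cutoff set at the run's mean compound activation plus 3 SD, cut at about 39% in these data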
# Ga16 nonsel ag: nonselective agonism, TAAR1 counter-screen; activation, % at 3 µM; shares compounds with TAAR1 agonist; 2,400 tested, 50% active; AID 651787; CHO-Ga16 parental, Fluo-8 calcium fluorescence; normalized to maximal ATP response, DMSO zero;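 active means activation above the run cutoff, the mean activation over all tested wells plus 3 SD, cut at about 12% in these data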;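 further: 0% = DMSO wells and 100% = maximal ATP response on the peak over basal ratio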
# TAAR1 desensitize: human TAAR1 agonist that also desensitizes the receptor | shares compounds with TAAR1 agonist | CHO RD-HGA16 hTAAR1, Fluo-8 calcium, beta-PEA response inhibition | inhibition, % at 3 µM | 2,400 tested, 46% active | AID 651951;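 active means inhibition above the run cutoff, the mean inhibition of all test compounds plus 3 SD, cut at about 49% in these data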;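 further: beta-PEA stimulus applied at its EC80; loss of beta-PEA calcium signal after compound pretreatment read as receptor desensitization; 0% = DMSO with beta-PEA at EC80 and 100% = DMSO alone without agonist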
# Ga16 nonsel ant: nonselective Ga16 antagonism, counter-screen; shares compounds with TAAR1 agonist; CHO-Ga16 ATP-induced calcium, Fluo-8 fluorescence; inhibition, % at 3 µM; 2,400 tested, 39% active; AID 651952;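 active means inhibition above the plate's mean compound inhibition plus 3 SD, computed per plate, cut at about 22% in these data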;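 further: 0% = EC80 ATP with DMSO and 100% = DMSO wells without ATP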
# Starred values were filed as active, the others as inactive; . = not tested or not shown. Sampled rows, rich in hits. Any-hit rate of the full collection: about 4.6%.
SMILES,TAAR1 agonist,GPR7 antag,OX1R antag-1,OX1R antag-2,CHO parental Ca,TAAR1 antagonist,TAAR1 ag conf,Ga16 nonsel ag,TAAR1 desensitize,Ga16 nonsel ant
CC(C)(C)n1nnnc1C(c1ccccc1)N1CCc2ccccc2C1 (stereo not given),.,9,-15,3,-15,.,.,.,.,.
O=C(Cc1cccs1)N[C@@H]1c2ccccc2CC[C@@H]1OCc1ccccc1,59*,.,-17,16,-17,82*,0,6,12,18
CSc1ccccc1OCc1cc(C(=O)NCCC2=CCCCC2)no1,55*,2,-31,38,-6,-16,38*,7,89*,58*
OC(c1ccccc1)(C1CCCCC1)C(CN1CCOCC1)c1ccccc1 (stereo not given),52*,-48,-58,4,-43,3,59*,33*,29,8
O=C(NC(=S)NNC(=O)c1ccccc1O)c1ccc(F)cc1,90*,-3,0,16,4,21,55*,58*,20,22*
Cc1cc(NC(=O)c2ccc3c(c2)C(=O)N(C2CCCCC2)C3=O)no1,3,3,-7,10,-11,-15,.,.,.,.
Cc1cc(C(=O)CCl)c(C)n1CCc1ccccc1,64*,2,-23,11,-22,47,71*,7,66*,7
COc1ccc(CC(N)c2csc(Nc3nncc4ccccc34)n2)cc1 (stereo not given),61*,.,.,.,.,37,82*,34*,52*,32*
CCN1C(=O)c2cccc3c(S(=O)(=O)NCc4ccccc4)ccc1c23,4,.,-7,8,-27,12,.,.,.,.
COc1ccc(NC(=O)Cn2nnc(-c3ccccc3F)n2)cc1Cl,57*,-8,-9,13,-2,38,19,2,9,18
NC(Cc1ccc(F)cc1)c1csc(Nc2ccc(C(F)(F)F)cn2)n1 (stereo not given),74*,.,.,.,.,45,49*,27*,38,35*
Cc1c(Cl)cccc1-c1ccc(/C=N/n2cnnc2)o1,47*,2,-8,13,-17,-19,38*,19*,12,13
Cc1nn(-c2ccccc2)c(Cl)c1C1C(C#N)=C(N)Oc2c1c(C)nn2-c1ccccc1 (stereo not given),61*,-1,-33,24,-19,25,58*,34*,36,25*
COc1cc2nc(Nc3ccc(F)cc3)nc(N)c2cc1OC,59*,-11,-21,1,-10,33,54*,4,41,14
O=C(Nc1cc(F)c(Br)cc1F)c1ccc(Cl)cc1,91*,-16,-19,12,-2,70*,1,8,0,11
O=C(NCCc1ccccc1)c1c(F)c(F)c(F)c(F)c1F,4,-11,-10,12,-2,6,.,.,.,.
CCC(=O)n1nc(-c2ccc(Cl)cc2)nc1SC,44*,4,0,18,-3,-28,44*,1,5,-11
CC(=O)c1ccc(N2CCN(C(=O)c3ccc(Cn4c(=S)[nH]c5ccc(N6CCOCC6)cc5c4=O)cc3)CC2)cc1,53*,0,-16,13,1,-10,0,6,2,10
CCN1CCN(c2cc(SC(C)C)nc(-c3ccc(OC)cc3)n2)CC1,46*,-7,.,.,.,-17,74*,19*,29,5
CCCCc1ccc(NC(=O)Cn2c(=O)c(N3CCCCC3)c(N)n(C)c2=O)cc1,2,.,-1,6,-4,-22,.,.,.,.
CCc1cccc(CC)c1NC(=O)NC1CCCCC1,0,3,-11,15,3,-15,.,.,.,.
O=S(=O)(Nc1ccccn1)c1cc(Cl)ccc1Cl,2,-18,-9,-4,-3,1,.,.,.,.
O=C(CCCN=C1NS(=O)(=O)c2ccccc21)OCC(=O)c1ccc(F)cc1,67*,.,12,10,4,31,86*,33*,33,30*
N#C/C(=C\Nc1ccc2c(c1)OCCO2)c1nc(-c2ccccc2)cs1,7,-5,-7,9,-4,22,.,.,.,.
COc1cccc(OC)c1C(=O)NCCc1ccccc1,81*,.,-3,14,1,8,80*,0,63*,6
O=C(NC(Cc1ccccc1)C(=O)O)c1ccccc1 (stereo not given),3,2,-5,7,-5,-3,.,.,.,.
O=C(Nc1ccccc1-c1nc2ccccc2o1)c1ccc2c(c1)OCCO2,.,-2,.,.,.,.,.,.,.,.
CCCCCOc1ccc(CSC(=N)N)cc1[N+](=O)[O-],59*,20,-27,30,-10,28,104*,59*,69*,29*
